Here are results for one compound from ChEMBL document CHEMBL4014309, “Development of an Acrylate Derivative Targeting the NLRP3 Inflammasome for the Treatment of Inflammatory Bowel Disease” (J Med Chem, 2017).

Molecules are shown by their SMILES. The source made the active and inactive calls. No cut-off for these calls is given here.

The nature of data set [1]: Cysteamine reactivity in PBS assessed as free compound level at pH 7.4 measured after 30 mins by DTNB reagent based RP-UHPLC analysis. The essentials:
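The compound was reacted with excess cysteamine in pH 7.4 phosphate buffer with CH3CN cosolvent at 37 °C. Remaining compound was followed by UHPLC over 4 h, sampled at 30 min, 60 min and 4 h, and expressed as percent of starting concentration.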

For data set [2], the target named is NACHT, LRR and PYD domains-containing protein 3 (Homo sapiens) (UniProt Q96P20). Put plainly: Irreversible inhibition of His-FLAG- tagged NLRP3-ATPase (unknown origin) at 100 uM preincubated for 55 mins followed by ATP addition measured after 40 mins by ADP-Glo assay. In a few lines:
(§1)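 His-FLAG NLRP3 (105 ng/well) captured on anti-FLAG-coated, BSA-blocked wells for 3 h at 4 °C. Compound (100 µM final, 2% DMSO) preincubated 55 min at 37 °C. Wells were washed three times (or not washed), then ATP (250 µM) was added for 40 min at 37 °C. ADP was read by ADP-Glo. Equal protein loading was checked by anti-His ELISA.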

Data set [3] deals with Rattus norvegicus. Put plainly: Antiinflammatory activity in DNBS-induced Sprague-Dawley rat colitis model assessed as DNBS-induced decrease in colonic length at 25 mg/kg/day, ig administered as suspension in olive oil for 6 days simulatneously with 6 days of DNBS-challenge (reference value: -34.4%). The data set is classed as functional. Set-up: scale not given: the % may be the effect or the level left.

The target in data set [4] is NACHT, LRR and PYD domains-containing protein 3 (Homo sapiens) (UniProt Q96P20). As to the kind of experiment: Inhibition of recombinant YFP-tagged NLRP3 (unknown origin) expressed in HEK293 cells co-expressing luciferase assessed as reduction in nigericin-induced intracellular K+ decrease-mediated conformational changes in protein at 10 to 100 uM measured after 24 hrs by BRET assay. The data set is classed as cell-based. In a few lines: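 HEK293 cells stably expressing YFP-NLRP3-Luc were grown in DMEM with 10% FCS, plated on poly-L-lysine, and exposed to compound or vehicle (15 h per methods; 24 h per figure legend). Cells were washed, then BRET was read after adding coelenterazine-H (5 µM). Kinetics used nigericin (10 µM) in vehicle or high-K+ (140 mM) buffer. Slopes of three phases were taken; mean ± SEM, n = 5–12.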

In data set [5] the test system is Rattus norvegicus. As to the kind of experiment: Antiinflammatory activity in DNBS-induced Sprague-Dawley rat colitis model assessed as body weight recovery at 12.5 to 50 mg/kg/day, ig administered as suspension in olive oil for 6 days simulatneously with 6 days of DNBS-challenge measured daily during compound dosing. It is filed as functional, organism-based. In a few lines:
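Colitis was induced with intrarectal DNBS (15 mg in 0.25 mL 50% ethanol). Intragastric treatment ran 6 days from the day of induction: 1 mg/kg/day in 1% methylcellulose, or 12.5–50 mg/kg/day in olive oil. Body weight change (g) was recorded at the end of treatment, mean ± SEM, n = 10.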

Data set [6] addresses NACHT, LRR and PYD domains-containing protein 3 (Mus musculus) (UniProt Q8R4B8). As to the kind of experiment: Inhibition of NLRP3 inflammasome in LPS-primed C57BL/6 mouse bone marrow derived macrophages assessed as reduction in ATP-induced caspase-1 activation at 10 to 100 uM preincubated for 1 hr followed by stimulation with ATP measured after 30 mins by Western blot analysis. On the technique in general: A western blot detects proteins with antibodies after separation by electrophoresis.

A short description of data set [7]: Drug metabolism in Sprague-Dawley rat ileum tract assessed as 2-(2-chlorobenzyl)acrylic acid level at 12.5 mg as suspension in olive oil measured after 2 hrs by UHPLC-M. The data set is classed as ADME. The note with it: in vivo.
Another data set addresses T1, Caspase-1 (Homo sapiens) (UniProt P29466).
T1 sequence (whole entry): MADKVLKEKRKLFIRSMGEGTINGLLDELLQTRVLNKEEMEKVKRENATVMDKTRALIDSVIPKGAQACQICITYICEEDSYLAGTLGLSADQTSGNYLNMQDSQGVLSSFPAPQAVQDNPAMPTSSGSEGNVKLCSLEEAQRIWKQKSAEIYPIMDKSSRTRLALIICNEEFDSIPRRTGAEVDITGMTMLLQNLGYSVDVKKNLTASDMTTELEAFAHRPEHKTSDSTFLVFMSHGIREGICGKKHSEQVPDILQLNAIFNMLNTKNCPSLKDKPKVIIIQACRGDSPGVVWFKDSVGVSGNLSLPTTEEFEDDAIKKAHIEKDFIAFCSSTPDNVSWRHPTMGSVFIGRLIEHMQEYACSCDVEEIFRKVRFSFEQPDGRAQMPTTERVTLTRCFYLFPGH
Put plainly: Inhibition of recombinant human caspase-1 at 10 to 100 uM using z-YVAD-AFC as substrate measured every 10 mins for 3 hrs by fluorescence analysis.

For data set [8], the system named is Rattus norvegicus. As to the kind of experiment: Toxicity in Sprague-Dawley rat at 50 mg/kg/day, ig. It is filed as organism-based. To be noted: in vivo, po. In a few lines:
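Rats received intrarectal DNBS (15 mg in 0.25 mL 50% ethanol) or none. Dosing was intragastric for 6 days from induction: compound 12.5–50 mg/kg/day in 0.2 mL olive oil, or dexamethasone 1 mg/kg/day in 0.2 mL 1% methylcellulose. Body weight change was recorded at end; n = 10, mean ± SEM.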

Data set [9] in a line: Glutathione reactivity assessed as adduct formation of the compound at pH 7.4 and 9.
Data set [10] addresses NACHT, LRR and PYD domains-containing protein 3 (Homo sapiens) (UniProt Q96P20). Put plainly: Irreversible inhibition of His-FLAG- tagged NLRP3-ATPase (unknown origin) at 100 uM preincubated for 55 mins followed by compound wash-out and ATP addition measured after 40 mins by ADP-Glo assay. The essentials:
as §1

A short description of data set [11]: Cytotoxicity against human THP1 cells assessed as cell viability at 100 uM after 72 hrs by MTT assay. The data set is classed as cell-based. To be noted: THP-1 cells, read-out: Activity. The essentials:
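Human THP-1 cells were exposed to 0.1–100 µM for 72 h, and viability was read by MTT. TC50 is the concentration that cuts viability by 50%; percent viable cells at 100 µM is also reported. Mean ± SEM of ≥3 experiments.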
On the technique in general: Tetrazolium dyes change colour on reduction, which living cells bring about.

In data set [12] the target is NACHT, LRR and PYD domains-containing protein 3 (Homo sapiens) (UniProt Q96P20). As to the kind of experiment: Inhibition of recombinant human NLRP3 ATPase assessed as hydrolysis of ATP at 50 uM preincubated for 15 mins followed by addition of ATP measured after 40 mins by ADP-Glo assay. In a few lines:
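Human recombinant NLRP3 (0.105 µg) in 20 mM Tris-HCl pH 7.8, 133 mM NaCl, 20 mM MgCl2, 3 mM KCl, 0.56 mM EDTA, 0.5% DMSO. Compound (100 or 50 µM) was preincubated 15 min at 37 °C, then ATP (250 µM) was added for 40 min at 37 °C. ADP was read by ADP-Glo luminescence. Result is % inhibition vs vehicle; mean ± SEM, ≥3 experiments.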
For orientation: In ADP-Glo the light output rises with the ADP produced.

The species entered for a further data set is Mus musculus. As to the kind of experiment: Inhibition of NF-kB signaling pathway in C57BL/6 mouse bone marrow derived macrophages assessed as reduction in LPS-induced TNFalpha gene expression at 10 to 100 uM preincubated for 30 mins followed by LPS stimulation measured after 4 hrs by qRT-PCR analysis. In a few lines: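 C57BL/6 bone marrow macrophages, differentiated with 20% L-cell medium, were preincubated with compound for 30 min. They were then left untreated or given LPS (1 ng/mL, 4 h). Tnfa, Il6 and Il1b expression was measured by quantitative RT-PCR as 2^-ΔΔCt.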

The next data set concerns HEK293. As to the kind of experiment: Cytotoxicity against HEK293 cells assessed as extracellular LDH level at 10 to 100 uM after 24 hrs. The note with it: human, hek293, 24 h. It is filed as cell-based.

Sequence of NACHT, LRR and PYD domains-containing protein 3 (Homo sapiens) (Q96P20 whole entry, the tested form may be a part): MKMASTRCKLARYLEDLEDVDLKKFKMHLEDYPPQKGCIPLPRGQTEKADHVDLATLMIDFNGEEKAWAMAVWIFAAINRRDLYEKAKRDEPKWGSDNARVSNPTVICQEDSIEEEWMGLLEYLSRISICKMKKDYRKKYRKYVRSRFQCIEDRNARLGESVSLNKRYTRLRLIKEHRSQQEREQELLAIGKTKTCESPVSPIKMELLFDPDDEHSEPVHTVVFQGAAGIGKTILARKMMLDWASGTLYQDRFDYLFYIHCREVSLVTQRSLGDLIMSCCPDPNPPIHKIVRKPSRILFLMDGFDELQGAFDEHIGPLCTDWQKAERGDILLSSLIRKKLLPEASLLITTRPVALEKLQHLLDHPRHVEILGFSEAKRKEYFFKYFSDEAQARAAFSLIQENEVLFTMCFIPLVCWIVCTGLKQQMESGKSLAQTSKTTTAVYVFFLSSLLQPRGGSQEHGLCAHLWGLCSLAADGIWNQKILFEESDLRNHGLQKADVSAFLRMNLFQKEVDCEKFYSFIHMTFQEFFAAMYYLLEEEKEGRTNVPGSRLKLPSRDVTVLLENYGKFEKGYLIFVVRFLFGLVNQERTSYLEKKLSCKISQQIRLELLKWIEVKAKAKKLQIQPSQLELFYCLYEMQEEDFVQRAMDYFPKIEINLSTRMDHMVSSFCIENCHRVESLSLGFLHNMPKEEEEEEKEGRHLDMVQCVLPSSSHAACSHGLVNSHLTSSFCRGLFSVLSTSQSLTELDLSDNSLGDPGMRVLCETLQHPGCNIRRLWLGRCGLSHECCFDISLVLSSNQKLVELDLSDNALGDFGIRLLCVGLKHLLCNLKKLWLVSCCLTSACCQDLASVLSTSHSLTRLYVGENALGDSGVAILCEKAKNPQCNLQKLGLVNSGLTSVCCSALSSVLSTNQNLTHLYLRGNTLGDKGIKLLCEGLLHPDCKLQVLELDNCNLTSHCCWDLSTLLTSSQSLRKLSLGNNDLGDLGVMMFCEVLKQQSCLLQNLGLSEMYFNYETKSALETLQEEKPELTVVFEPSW
Sequence of NACHT, LRR and PYD domains-containing protein 3 (Mus musculus) (Q8R4B8 whole entry, the tested form may be a part): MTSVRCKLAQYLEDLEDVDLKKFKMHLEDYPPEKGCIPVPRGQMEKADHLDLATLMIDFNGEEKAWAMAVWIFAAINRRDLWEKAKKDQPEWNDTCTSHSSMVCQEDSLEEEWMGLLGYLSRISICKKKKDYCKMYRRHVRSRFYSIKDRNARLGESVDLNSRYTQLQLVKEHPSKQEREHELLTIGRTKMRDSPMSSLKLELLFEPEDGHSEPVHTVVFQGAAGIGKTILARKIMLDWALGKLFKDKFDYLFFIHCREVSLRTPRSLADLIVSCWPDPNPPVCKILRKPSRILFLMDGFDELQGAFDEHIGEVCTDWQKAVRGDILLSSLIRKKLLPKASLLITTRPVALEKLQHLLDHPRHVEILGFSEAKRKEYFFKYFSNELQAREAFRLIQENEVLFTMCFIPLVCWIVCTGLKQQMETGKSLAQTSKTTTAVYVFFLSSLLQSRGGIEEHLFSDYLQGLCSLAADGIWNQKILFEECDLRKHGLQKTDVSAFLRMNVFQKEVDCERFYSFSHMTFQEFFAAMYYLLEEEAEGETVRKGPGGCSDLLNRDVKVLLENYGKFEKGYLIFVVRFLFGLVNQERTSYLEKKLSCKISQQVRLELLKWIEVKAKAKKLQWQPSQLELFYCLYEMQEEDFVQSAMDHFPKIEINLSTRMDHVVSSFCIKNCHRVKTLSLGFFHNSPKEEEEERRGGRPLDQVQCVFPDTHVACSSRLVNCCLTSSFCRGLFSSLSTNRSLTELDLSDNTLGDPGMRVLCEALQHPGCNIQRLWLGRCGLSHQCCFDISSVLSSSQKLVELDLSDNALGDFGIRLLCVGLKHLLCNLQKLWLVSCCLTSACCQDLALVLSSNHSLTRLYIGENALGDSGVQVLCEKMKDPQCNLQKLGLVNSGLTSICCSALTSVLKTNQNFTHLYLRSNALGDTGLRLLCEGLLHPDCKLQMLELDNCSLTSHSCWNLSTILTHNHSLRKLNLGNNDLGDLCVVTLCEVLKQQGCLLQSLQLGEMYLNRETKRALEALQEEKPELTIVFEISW

Usually inhibition stands for how much of the control response was suppressed. As for `C=C(Cc1ccccc1Cl)C(=O)OCC`, the Stability in data set [1] turned out to be 89.4%. In addition, the inhibition was 45% in data set [2], 40% in data set [10] and 29% in [12]. Further, the Activity in the data set on Rattus norvegicus [3] is reported as -13%; in the data set on Rattus norvegicus [8] it was “Non-Toxic”; with HEK293, “Non-Toxic”. In addition, the inhibition result (in [4]; in data set [6]; in the data set listed under Mus musculus) was “Active” in each case. For the same compound, the result in the data set on Rattus norvegicus [5] was Active. Also, the Drug metabolism entry in data set [7] was “Metabolite_Detected”; in data set [9], “Metabolite not detected”. For the same compound, the inhibition entry at Caspase-1 (Homo sapiens) was “inactive”. Also, the viability at 72 h, 100 µM in [11] is 96.6%.
